Experimental data reported in ChEMBL document CHEMBL3627690, “Scaffold-Hopping and Structure-Based Discovery of Potent, Selective, And Brain Penetrant N-(1H-Pyrazol-3-yl)pyridin-2-amine Inhibitors of Dual Leucine Zipper Kinase (DLK, MAP3K12)” (J Med Chem, 2015).
Active and inactive are the calls of the source. No cut-off for these calls is given here.

What was measured:
[1] = target: Ribosomal protein S6 kinase beta-1 (Homo sapiens) (UniProt P23443); assay: Inhibition of p70S6K (unknown origin) at 1 uM by FRET method
Chain of Ribosomal protein S6 kinase beta-1 (Homo sapiens) (P23443 whole entry, looked up): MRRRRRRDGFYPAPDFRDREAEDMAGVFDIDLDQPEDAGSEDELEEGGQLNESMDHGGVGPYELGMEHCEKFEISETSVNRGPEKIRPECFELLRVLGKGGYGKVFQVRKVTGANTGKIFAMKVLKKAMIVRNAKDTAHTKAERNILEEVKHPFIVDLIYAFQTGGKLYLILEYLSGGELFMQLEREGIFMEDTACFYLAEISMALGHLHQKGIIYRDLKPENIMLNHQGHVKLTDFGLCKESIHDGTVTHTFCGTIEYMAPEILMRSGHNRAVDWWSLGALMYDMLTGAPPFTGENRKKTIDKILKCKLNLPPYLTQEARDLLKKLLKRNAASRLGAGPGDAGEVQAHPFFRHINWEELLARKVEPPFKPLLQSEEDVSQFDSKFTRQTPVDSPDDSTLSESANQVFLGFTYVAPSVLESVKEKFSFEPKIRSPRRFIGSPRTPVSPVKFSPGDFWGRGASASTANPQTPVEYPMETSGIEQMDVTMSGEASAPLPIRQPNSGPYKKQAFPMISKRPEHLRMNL
In short: (§1)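 Single-point screen at 1 uM against a panel of 58 representative kinases. Readout was labeled-peptide phosphorylation by FRET (Z′-LYTE), using the vendor's protocols.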

[2] = target: Rho-associated protein kinase 1 (Homo sapiens) (UniProt Q13464); assay: Inhibition of ROCK1 (unknown origin) at 1 uM by FRET method; in short: as §1
[3] = target: Non-receptor tyrosine-protein kinase TYK2 (Homo sapiens) (UniProt P29597); assay: Inhibition of TYK2 (unknown origin) at 1 uM by FRET method; in short: as §1
Chain of Non-receptor tyrosine-protein kinase TYK2 (Homo sapiens) (P29597 whole entry): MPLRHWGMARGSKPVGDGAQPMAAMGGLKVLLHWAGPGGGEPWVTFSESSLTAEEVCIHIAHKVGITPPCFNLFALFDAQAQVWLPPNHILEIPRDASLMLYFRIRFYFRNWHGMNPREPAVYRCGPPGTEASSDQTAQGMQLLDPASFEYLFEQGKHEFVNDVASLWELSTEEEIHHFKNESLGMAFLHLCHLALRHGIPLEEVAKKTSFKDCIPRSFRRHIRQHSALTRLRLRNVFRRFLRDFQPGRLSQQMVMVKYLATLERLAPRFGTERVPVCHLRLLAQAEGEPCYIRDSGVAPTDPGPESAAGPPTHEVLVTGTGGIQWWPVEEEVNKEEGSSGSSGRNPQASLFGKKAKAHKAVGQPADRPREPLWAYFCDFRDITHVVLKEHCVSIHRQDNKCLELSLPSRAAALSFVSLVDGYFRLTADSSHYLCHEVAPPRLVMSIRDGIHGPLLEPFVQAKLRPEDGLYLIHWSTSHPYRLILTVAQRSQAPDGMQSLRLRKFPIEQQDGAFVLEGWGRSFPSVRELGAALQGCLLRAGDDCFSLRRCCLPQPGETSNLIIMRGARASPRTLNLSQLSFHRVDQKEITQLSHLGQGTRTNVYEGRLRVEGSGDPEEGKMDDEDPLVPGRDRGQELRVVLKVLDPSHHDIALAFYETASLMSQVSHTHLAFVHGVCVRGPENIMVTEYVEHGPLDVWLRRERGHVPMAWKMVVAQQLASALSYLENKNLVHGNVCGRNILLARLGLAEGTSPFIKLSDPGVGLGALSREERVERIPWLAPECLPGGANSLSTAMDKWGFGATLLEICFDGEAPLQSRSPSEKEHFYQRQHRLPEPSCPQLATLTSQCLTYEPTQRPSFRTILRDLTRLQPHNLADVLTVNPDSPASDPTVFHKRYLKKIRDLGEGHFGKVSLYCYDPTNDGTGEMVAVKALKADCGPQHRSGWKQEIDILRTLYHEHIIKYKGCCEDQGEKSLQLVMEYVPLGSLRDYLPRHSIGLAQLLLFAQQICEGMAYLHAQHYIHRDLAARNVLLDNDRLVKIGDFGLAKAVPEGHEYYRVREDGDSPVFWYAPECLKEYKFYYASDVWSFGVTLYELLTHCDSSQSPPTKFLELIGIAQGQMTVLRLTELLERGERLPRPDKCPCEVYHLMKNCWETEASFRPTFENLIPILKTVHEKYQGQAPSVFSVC

[4] = target: Dual specificity tyrosine-phosphorylation-regulated kinase 3 (Homo sapiens) (UniProt O43781); assay: Inhibition of DYRK3 (unknown origin) at 1 uM by FRET method
In short: (§2)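 SelectScreen panel of 58 kinases, each tested at a single 1 µM compound concentration. Read-out was Z′-LYTE FRET of labeled peptide phosphorylation, run by the vendor's protocols, reported as percent inhibition.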

[5] = target: Casein kinase II subunit alpha (Homo sapiens) (UniProt P68400); assay: Inhibition of CK2alpha1 (unknown origin) at 1 uM by FRET method; in short: as §2
Chain of Casein kinase II subunit alpha (Homo sapiens) (P68400 whole entry, looked up): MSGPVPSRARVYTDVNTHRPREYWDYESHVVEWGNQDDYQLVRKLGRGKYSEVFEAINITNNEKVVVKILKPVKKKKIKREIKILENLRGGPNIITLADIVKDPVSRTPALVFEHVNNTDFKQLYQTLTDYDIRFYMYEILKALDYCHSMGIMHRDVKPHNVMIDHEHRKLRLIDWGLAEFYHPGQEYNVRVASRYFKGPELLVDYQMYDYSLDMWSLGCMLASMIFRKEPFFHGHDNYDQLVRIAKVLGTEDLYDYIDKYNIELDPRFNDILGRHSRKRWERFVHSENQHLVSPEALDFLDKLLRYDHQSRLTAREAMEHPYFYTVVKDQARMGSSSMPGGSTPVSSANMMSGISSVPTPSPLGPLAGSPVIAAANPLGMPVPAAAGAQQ

[6] = target: Fibroblast growth factor receptor 1 (Homo sapiens) (UniProt P11362); assay: Inhibition of FGFR1 (unknown origin) at 1 uM by FRET method; in short: as §2
[7] = target: Mitogen-activated protein kinase 10 (Homo sapiens, UniProt P53779); assay: Inhibition of JNK3 (unknown origin) by FRET method
In short: (§3)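 JNK1, JNK2 and JNK3 IC50 values came from a 10-point dose–response enzymatic assay.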

[8] = Ratio of unbound AUC in brain to plasma of […] rat at 0.4 or 1 mg/kg, iv and 1 or 5 mg/kg, po; type: ADME, organism-based
In short: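 Rat PK: iv dosing at 0.4 or 1 mg/kg as a 60% PEG solution and oral dosing at 1 or 5 mg/kg as an aqueous suspension in 1% methylcellulose. The ratio is unbound brain AUC over unbound plasma AUC. Unbound clearance was taken as CL/fu, where fu is the fraction unbound in plasma.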

[9] = target: Interleukin-1 receptor-associated kinase 4 (Homo sapiens) (UniProt Q9NWZ3); assay: Inhibition of IRAK4 (unknown origin) at 1 uM by FRET method; in short: as §2
Mus musculus = assay: Reduction of p-c-Jun level in retina of optic nerve crush injury mouse model at 75 mg/kg, po administered 30 mins prior to nerve crush injury measured at 6 hrs by MSD ELISA; type: functional, organism-based
In short: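 C57/Bl6 mice were dosed orally with a methylcellulose suspension or vehicle 30 min before optic nerve crush. Retinal p-c-Jun was measured 6 h after injury by MSD ELISA. Values are expressed relative to uncrushed vehicle controls as mean ± SEM with individual animals.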

[10] = target: Tyrosine-protein kinase BTK (Homo sapiens) (UniProt Q06187); assay: Inhibition of BTK (unknown origin) at 1 uM by FRET method; in short: as §2
[11] = target: Serine/threonine-protein kinase MARK2 (Homo sapiens) (UniProt Q7KZI7); assay: Inhibition of MARK2 (unknown origin) at 1 uM by FRET method; in short: as §2
[12] = target: c-Jun N-terminal kinase, JNK (Homo sapiens) (UniProt P45983+P53779+P45984); assay: Inhibition of Myc CA-JNK (unknown origin) transfected in HEK293 cells assessed as reduction of phosphorylation of c-Jun at 10 uM incubated for 5 hrs measured by Western blot analysis; type: cell-based
In short: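 HEK293 cells were transfected with constitutively active JNK 24 h before compound treatment. Cells were then exposed to compound for 5 h.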

[13] = target: T1, Mast/stem cell growth factor receptor Kit (Homo sapiens, UniProt P10721); assay: Inhibition of Kit (unknown origin) at 1 uM by FRET method; in short: as §2
T1 sequence (P10721 whole entry): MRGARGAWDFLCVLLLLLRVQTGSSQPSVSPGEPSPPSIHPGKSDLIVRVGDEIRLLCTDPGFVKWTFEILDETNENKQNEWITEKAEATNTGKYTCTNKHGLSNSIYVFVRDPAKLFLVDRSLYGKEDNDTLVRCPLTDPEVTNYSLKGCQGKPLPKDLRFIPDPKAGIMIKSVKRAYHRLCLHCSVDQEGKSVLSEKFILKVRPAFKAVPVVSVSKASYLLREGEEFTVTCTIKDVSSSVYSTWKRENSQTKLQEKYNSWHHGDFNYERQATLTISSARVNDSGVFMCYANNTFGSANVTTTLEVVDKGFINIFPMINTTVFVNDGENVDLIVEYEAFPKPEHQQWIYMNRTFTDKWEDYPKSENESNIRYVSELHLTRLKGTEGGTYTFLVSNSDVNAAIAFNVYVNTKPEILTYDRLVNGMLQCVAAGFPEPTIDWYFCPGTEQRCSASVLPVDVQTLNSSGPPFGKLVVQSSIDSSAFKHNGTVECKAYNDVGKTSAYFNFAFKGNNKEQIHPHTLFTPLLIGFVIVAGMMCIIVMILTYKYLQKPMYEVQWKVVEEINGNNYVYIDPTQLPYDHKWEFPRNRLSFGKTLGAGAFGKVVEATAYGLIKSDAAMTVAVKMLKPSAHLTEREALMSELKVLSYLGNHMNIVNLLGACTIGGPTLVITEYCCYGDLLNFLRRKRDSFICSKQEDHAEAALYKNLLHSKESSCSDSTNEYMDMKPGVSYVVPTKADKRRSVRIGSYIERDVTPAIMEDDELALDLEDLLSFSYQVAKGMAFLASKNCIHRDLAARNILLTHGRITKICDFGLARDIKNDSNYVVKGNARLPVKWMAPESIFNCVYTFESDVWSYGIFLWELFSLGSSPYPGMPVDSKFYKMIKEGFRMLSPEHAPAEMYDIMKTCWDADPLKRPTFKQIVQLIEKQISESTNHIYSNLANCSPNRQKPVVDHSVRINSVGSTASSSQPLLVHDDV

[14] = target: Serine/threonine-protein kinase PLK1 (Homo sapiens) (UniProt P53350); assay: Inhibition of PLK1 (unknown origin) at 1 uM by FRET method; in short: as §1
[15] = target: Inhibitor of nuclear factor kappa-B kinase subunit beta (Homo sapiens) (UniProt O14920); assay: Inhibition of IKKbeta (unknown origin) at 1 uM by FRET method; in short: as §2
[16] = target: Mitogen-activated protein kinase 8 (Homo sapiens, UniProt P45983); assay: Inhibition of JNK1alpha1(unknown origin) at 1 uM by FRET method; in short: as §2
[17] = target: Glycogen synthase kinase-3 beta (Homo sapiens, UniProt P49841); assay: Inhibition of GSK3beta (unknown origin) by FRET method
[18] = target: Serine/threonine-protein kinase pim-1 (Homo sapiens) (UniProt P11309); assay: Inhibition of PIM1 (unknown origin) at 1 uM by FRET method; in short: as §1
[19] = Cmax in mouse at 50 mg/kg, po; type: ADME, organism-based; design: dose 50 mg/kg, route oral; conditions: in vivo
In short: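 C57/Bl6 mice were given a single 50 mg/kg oral dose as an MCT suspension. Plasma was sampled over 0–6 h for Cmax, Tmax and AUC0–6h.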

[20] = target: Insulin-like growth factor 1 receptor (Homo sapiens) (UniProt P08069); assay: Inhibition of IGF1R (unknown origin) at 1 uM by FRET method; in short: as §2
[21] = target: Tyrosine-protein kinase SYK (Homo sapiens) (UniProt P43405); assay: Inhibition of Syk (unknown origin) at 1 uM by FRET method; in short: as §1
[22] = target: Mitogen-activated protein kinase 3 (Homo sapiens) (UniProt P27361); assay: Inhibition of ERK1 (unknown origin) at 1 uM by FRET method; in short: as §2
[23] = target: Mitogen-activated protein kinase 9 (Homo sapiens, UniProt P45984); assay: Inhibition of JNK2 (unknown origin) by FRET method; in short: as §3
[24] = target: Tyrosine-protein kinase Lck (Homo sapiens) (UniProt P06239); assay: Inhibition of Lck (unknown origin) at 1 uM by FRET method; in short: as §2
[25] = target: Mitogen-activated protein kinase kinase kinase 8 (Homo sapiens) (UniProt P41279); assay: Inhibition of Cot (unknown origin) at 1 uM by FRET method; in short: as §2
Chain of Mitogen-activated protein kinase kinase kinase 8 (Homo sapiens) (P41279 whole entry): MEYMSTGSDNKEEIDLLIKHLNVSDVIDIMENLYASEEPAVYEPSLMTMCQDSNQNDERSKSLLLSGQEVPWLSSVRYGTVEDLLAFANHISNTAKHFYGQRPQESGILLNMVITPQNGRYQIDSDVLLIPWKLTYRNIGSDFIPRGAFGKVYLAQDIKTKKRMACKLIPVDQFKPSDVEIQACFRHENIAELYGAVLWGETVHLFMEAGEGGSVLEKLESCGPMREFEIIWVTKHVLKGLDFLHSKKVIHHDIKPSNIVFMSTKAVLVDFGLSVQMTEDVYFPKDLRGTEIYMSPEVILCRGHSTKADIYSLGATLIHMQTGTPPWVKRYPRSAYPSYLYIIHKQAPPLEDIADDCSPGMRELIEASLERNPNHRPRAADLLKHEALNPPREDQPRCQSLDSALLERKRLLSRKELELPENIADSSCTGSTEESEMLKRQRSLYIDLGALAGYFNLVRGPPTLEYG

HEK293 = assay: Effect on total JNK protein level in HEK293 cells transfected with Flag DLK (unknown origin) at 0.1 to 10 uM incubated for 5 hrs by Western blot analysis; conditions: human, hek293, 5 h
[26] = target: T1, Mast/stem cell growth factor receptor Kit; assay: Inhibition of Kit (unknown origin) by FRET method
[27] = target: Mitogen-activated protein kinase kinase kinase 11 (Homo sapiens, UniProt Q16584); assay: Inhibition of MLK3 (unknown origin) by FRET method
Chain of Mitogen-activated protein kinase kinase kinase 11 (Q16584 whole entry): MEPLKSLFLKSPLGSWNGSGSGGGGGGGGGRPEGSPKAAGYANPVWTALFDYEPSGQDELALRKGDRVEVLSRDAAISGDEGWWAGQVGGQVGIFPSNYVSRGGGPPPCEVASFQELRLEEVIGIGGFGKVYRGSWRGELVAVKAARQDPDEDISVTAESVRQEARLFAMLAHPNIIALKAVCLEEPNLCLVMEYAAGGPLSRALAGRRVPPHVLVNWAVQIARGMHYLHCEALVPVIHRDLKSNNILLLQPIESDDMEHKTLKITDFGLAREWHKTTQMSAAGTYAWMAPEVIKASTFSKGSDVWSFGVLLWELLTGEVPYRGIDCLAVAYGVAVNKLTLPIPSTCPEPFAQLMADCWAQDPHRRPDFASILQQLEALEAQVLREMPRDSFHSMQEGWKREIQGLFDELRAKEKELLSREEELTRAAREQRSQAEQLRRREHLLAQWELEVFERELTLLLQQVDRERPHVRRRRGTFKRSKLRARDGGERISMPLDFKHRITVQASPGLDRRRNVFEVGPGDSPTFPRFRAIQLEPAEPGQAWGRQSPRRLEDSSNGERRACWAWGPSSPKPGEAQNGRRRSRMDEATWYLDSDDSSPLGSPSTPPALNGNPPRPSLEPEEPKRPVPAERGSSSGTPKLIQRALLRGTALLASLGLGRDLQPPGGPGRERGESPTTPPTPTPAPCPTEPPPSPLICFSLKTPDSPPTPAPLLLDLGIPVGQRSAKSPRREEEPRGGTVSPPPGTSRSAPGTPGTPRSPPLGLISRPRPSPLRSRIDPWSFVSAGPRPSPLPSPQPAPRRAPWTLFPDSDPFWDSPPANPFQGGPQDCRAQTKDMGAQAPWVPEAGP
In short: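 Biochemical IC50 determination from a 10-point dose-response in an enzymatic Z′-LYTE assay. Labeled-peptide phosphorylation was read by FRET under the vendor's protocols.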

[28] = target: Vascular endothelial growth factor receptor 2 (Homo sapiens) (UniProt P35968); assay: Inhibition of KDR (unknown origin) at 1 uM by FRET method; in short: as §2
[29] = target: Protein kinase C beta type (Homo sapiens) (UniProt P05771); assay: Inhibition of PKCbeta1 (unknown origin) at 1 uM by FRET method; in short: as §1
Chain of Protein kinase C beta type (Homo sapiens) (P05771 2-671 limits assumed): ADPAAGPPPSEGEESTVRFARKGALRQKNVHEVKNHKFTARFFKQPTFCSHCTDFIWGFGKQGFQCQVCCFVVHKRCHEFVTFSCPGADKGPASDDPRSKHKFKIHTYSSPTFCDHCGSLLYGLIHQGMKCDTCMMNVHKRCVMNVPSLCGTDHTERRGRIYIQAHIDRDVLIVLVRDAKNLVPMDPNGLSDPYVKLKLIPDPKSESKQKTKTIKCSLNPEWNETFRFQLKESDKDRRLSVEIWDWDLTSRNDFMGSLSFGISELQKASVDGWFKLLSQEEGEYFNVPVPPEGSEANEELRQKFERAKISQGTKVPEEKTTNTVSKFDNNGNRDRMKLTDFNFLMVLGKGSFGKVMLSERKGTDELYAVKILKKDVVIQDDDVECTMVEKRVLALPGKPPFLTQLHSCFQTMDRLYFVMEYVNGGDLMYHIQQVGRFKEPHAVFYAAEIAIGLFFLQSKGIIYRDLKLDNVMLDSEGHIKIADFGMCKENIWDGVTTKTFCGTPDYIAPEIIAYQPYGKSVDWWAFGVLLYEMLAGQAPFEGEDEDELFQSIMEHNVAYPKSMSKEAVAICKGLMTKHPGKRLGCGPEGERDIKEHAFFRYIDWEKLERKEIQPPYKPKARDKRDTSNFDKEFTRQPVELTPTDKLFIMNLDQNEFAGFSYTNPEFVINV

inhibition [1]: 0.8% | inhibition [2]: -3% | inhibition [3]: 25.6% | inhibition [4]: 0.3% | inhibition [5]: 1.3% | inhibition [6]: 0.3% | IC50 [7]: 2100 nM | Kp uu [8]: 0.35 | inhibition [9]: 19.5% | inhibition [10]: 32.4% | inhibition [11]: 3% | inhibition [12]: inactive | inhibition [13]: 56% | inhibition [14]: 7.3% | inhibition [15]: 5.4% | inhibition [16]: 4.5% | IC50 [17]: 682 nM | inhibition [18]: 6.6% | Cmax [19]: 5.9 µM | inhibition [20]: 37% | inhibition [21]: 41.2% | inhibition [22]: 0.6% | IC50 [23]: 5000 nM | inhibition [24]: 37.5% | inhibition [25]: 15.6% | IC50 [26]: 534 nM | IC50 [27]: > 10000 nM | inhibition [28]: 5.2% | inhibition [29]: 15.9%
SMILES: N#Cc1ccnc(Nc2cc(C3CCN(C4COC4)CC3)n(C3CCCC3)n2)c1
Activity (Mus musculus): Active | Activity (HEK293): Non-toxic
